The source made the active and inactive calls. No cut-off for these calls is given here.
Assays:
[1] = Drug uptake in Lewis rat spleen at 3 mg/kg, po bid after 24 hrs by LC/MS/MS analysis; format: ADME, organism-based; settings: read-out: Drug uptake
[2] = Drug uptake in Lewis rat spleen at 1 mg/kg, po bid after 24 hrs by LC/MS/MS analysis; format: ADME, organism-based; settings: read-out: Drug uptake
Mus musculus [3] = assay: Dose normalized drug uptake in Balb/c mouse at 5 mg/kg, iv by LC/MS/MS analysis; format: ADME, organism-based; settings: in vivo
Mus musculus [4] = assay: In vivo inhibition of SPPL2a in mouse assessed as accumulation of CD74/p8 in splenocyte lysate at 40 mg/kg administered via oral gavage as single dose measured 16 hrs post dose by Western blot method; format: functional, organism-based
Summary of the method: (§1)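 Mice gavaged in 0.5% MC:0.5% Tween or PEG:D5W 3:1. Spleens dissociated, red cells lysed with ACK, 1 × 10^6 cells lysed with protease inhibitors; 18 μg lysate on 10% gel, blotted, CD74 full length and p8 detected with rat anti-mouse CD74 In-1 and Alexa488 anti-rat IgG, LiCor scan; p8/full-length ratio expressed as percent of reference compound ratio.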

[5] = Total concentration in Lewis rat blood at 1 mg/kg, po bid after 24 hrs by LC/MS/MS analysis; format: ADME, organism-based; settings: read-out: Drug uptake
Mus musculus [6] = assay: Immunomodulatory activity in mouse assessed as reduction in transition T1 B cells in splenocyte at 3 to 30 mg/kg administered via oral gavage bid at 8 and 16 hrs dosing interval between first and second dose respectively for 11 days measured 16 hrs post last dose on day 12 by flow cytometry; format: functional, organism-based
Summary of the method: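 Mice gavaged with compound in 0.5% MC:0.5% Tween or PEG:D5W 3:1. Spleens dissociated in GentleMACS, filtered at 40 μm, ACK red-cell lysis, counted; 1 × 10^6 splenocytes stained 30 min on ice in HBSS/2% FBS/5 mM EDTA with antimouse panels for B-cell subsets (B220, CD21, CD23, IgM, IgD) or dendritic cells (PDCA1, CD11c, MHCII, lineage markers); analyzed on Fortessa flow cytometer.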

Mus musculus [7] = assay: Immunomodulatory activity in mouse assessed as reduction in total B cells in splenocyte administered via oral gavage bid at 8 and 16 hrs dosing interval between first and second dose respectively for 11 days measured 16 hrs post last dose on day 12 by B220 staining based flow cytometry; format: functional, cell-based
[8] = target: T1, Signal peptide peptidase-like 2A (Rattus norvegicus, UniProt D3ZNG3); assay: Inhibition of rat SPPL2a expressed in human U2OS cells using EGFP-labeled TNFalpha (1 to 77 residues) NLS as substrate after 24 hrs by Hoechst staining based high content imaging assay; format: cell-based
T1 sequence (D3ZNG3 whole entry): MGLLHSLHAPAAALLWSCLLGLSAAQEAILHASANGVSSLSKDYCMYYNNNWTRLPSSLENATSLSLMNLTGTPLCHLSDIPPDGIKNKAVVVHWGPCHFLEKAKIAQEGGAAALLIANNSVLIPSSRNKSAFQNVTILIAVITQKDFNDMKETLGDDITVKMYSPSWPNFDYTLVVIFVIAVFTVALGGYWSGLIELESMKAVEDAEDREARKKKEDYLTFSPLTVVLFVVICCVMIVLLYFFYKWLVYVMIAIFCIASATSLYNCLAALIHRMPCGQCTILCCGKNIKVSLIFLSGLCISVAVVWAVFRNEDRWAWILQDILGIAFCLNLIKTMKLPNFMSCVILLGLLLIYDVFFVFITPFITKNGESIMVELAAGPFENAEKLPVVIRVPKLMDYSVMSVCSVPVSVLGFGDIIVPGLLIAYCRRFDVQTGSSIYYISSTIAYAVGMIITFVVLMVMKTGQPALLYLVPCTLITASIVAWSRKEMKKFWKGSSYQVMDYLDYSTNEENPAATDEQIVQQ
Summary of the method: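 Stable U-2 OS line with constitutive rat SPPL2a and doxycycline-inducible rat TNFα(aa1-77)-NTF–EGFP-NLS; 3000 cells/well, 3–4 h at 37 °C, then inhibitor in doxycycline medium, 11-point, 100 μM–1 nM final (0.9% DMSO, 5 μg/mL doxycycline), 24 h. PFA fixation, Hoechst nuclei; nuclear minus cytoplasmic-ring EGFP intensity. Normalised to DMSO and reference-inhibitor controls; IC50 by nonlinear regression.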

Mus musculus [9] = assay: In vivo inhibition of SPPL2a in mouse assessed as increase in CD74/p8 accumulation in splenocytes at 100 mg/kg, po administered as single dose measured after 4 hrs by Western blot method; format: functional, organism-based
[10] = Volume of distribution at steady state in Balb/c mouse at 5 mg/kg, iv by LC/MS/MS analysis; format: ADME, organism-based; settings: in vivo, read-out: Vdss
[11] = Stability in rat liver microsomes at […] preincubated for 3 mins followed by NADPH addition measured after 1 hr in presence of GSH and [13C2-15N-glycine]-GSH by HPLC/MS method; format: ADME, microsome; settings: read-out: Stability
Mus musculus [12] = assay: In vivo inhibition of SPPL2a in mouse assessed as accumulation of CD74/p8 in splenocyte lysate at 150 mg/kg administered via oral gavage as single dose measured 16 hrs post dose by Western blot method; format: functional, organism-based; summary of the method: as §1
[13] = Drug uptake in mouse spleen at 30 mg/kg, po administered as single dose after 4 hrs by LC/MS/MS analysis; format: ADME, organism-based; settings: read-out: Drug uptake
[14] = target: T2, Signal peptide peptidase-like 2A (Mus musculus, UniProt Q9JJF9); assay: Inhibition of SPPL2a in mouse whole blood assessed as increase in CD74/p8 accumulation after 5.5 hrs by Western bot method
T2 sequence (Q9JJF9 whole entry): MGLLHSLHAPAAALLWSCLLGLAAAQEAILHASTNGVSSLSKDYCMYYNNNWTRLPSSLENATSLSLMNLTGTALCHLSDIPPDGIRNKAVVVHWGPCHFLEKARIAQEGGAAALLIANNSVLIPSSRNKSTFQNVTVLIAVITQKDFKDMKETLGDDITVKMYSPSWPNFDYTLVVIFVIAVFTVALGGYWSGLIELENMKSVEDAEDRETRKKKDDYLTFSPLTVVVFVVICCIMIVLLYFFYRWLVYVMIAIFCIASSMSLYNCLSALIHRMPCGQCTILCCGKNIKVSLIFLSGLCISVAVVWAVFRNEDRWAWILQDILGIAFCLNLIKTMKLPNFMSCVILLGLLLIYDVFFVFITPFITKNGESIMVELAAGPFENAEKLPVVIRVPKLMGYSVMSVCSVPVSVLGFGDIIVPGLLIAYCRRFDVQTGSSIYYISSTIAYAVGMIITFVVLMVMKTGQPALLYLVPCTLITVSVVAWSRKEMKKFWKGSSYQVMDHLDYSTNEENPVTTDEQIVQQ
Summary of the method: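 Mouse whole blood (200 μL) with compound from 20× stock, 0.5% DMSO final, 5.5 h at 37 °C, 5% CO2 with rotation. RBC lysis, washes, lysis in Tris pH 6.8/Triton/deoxycholate buffer; Western blot with rat anti-mouse CD74 (In-1); p8 band intensity normalized to CD74 full-length/β-actin for dose response.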

[15] = Total plasma concentration in mouse at 30 mg/kg, po administered as single dose after 4 hrs by LC/MS/MS analysis; format: ADME, organism-based
[16] = Drug uptake in mouse spleen at 100 mg/kg, po administered as single dose after 4 hrs by LC/MS/MS analysis; format: ADME, organism-based; settings: read-out: Drug uptake

Compound: Cc1ncc(F)cc1NC(=O)C[C@H](C(=O)N[C@@H]1C(=O)N2CC3(CC3)CN2C(=O)c2ccccc21)C1CC1
- concentration at 24 h [1]: 860 nM
- concentration at 24 h [2]: 330 nM
- Druguptake/dose (Mus musculus [3]): 264 nM
- inhibition (Mus musculus [4]): Active
- concentration at 24 h [5]: 49 nM
- Activity (Mus musculus [6]): Active
- Activity (Mus musculus [7]): Dose-dependent effect
- IC50 [8]: 56 nM

Compound: Cc1ccccc1NC(=O)C[C@@H](C)C(=O)N[C@@H]1C(=O)N2CCCN2Cc2ccccc21
- Activity (Mus musculus [9]): Active
- Vd [10]: 1.2 L/kg
- remaining at 1 h [11]: 93.2%
- inhibition (Mus musculus [12]): Active
- concentration at 4 h [13]: 434 nM
- IC50 [14]: 550 nM
- concentration at 4 h [15]: 500 nM
- concentration at 4 h [16]: 1440 nM

Source: ChEMBL document CHEMBL4043282, “Discovery of the First Potent, Selective, and Orally Bioavailable Signal Peptide Peptidase-Like 2a (SPPL2a) Inhibitor Displaying Pronounced Immunomodulatory Effects In Vivo” (J Med Chem, 2018)
